Measurements: ChEMBL document CHEMBL3734668, “Evaluation of small molecule SecA inhibitors against methicillin-resistant Staphylococcus aureus” (Bioorg Med Chem, 2015)
≈ marks a conversion by molar mass, not a printed value. Calls of active or inactive are those of the source. No cut-off for these calls is given here.

What was measured:
[1] = test system: Staphylococcus aureus; assay: Bacteriostatic activity against wild type Staphylococcus aureus 8325-4; assay type: functional
In short: (§1)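 Broth microdilution MIC per CLSI guidance in LB, 37 °C, shaking 250 rpm, 24 hr; run in triplicate in three separate experiments. MIC taken as lowest inhibitor concentration with no growth. Compounds from DMSO stocks; untreated controls carry equal DMSO.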

[2] = test system: Staphylococcus aureus; assay: Potency index, ratio of MIC for ampicillin to MIC for test compound against Methicillin resistant Staphylococcus aureus; assay type: functional
[3] = test system: Staphylococcus aureus; assay: Potency index, ratio of MIC for tetracycline to MIC for test compound against Methicillin resistant Staphylococcus aureus; assay type: functional
[4] = target: T1, Protein translocase subunit SecA 2 (Staphylococcus aureus (strain NCTC 8325), UniProt Q2FUW6); assay: Inhibition of Staphylococcus aureus ATCC 35556 SecA2 expressed in Escherichia coli BL21-gammaDE3 assessed as reduction in intrinsic ATPase activity incubated for 3 hrs measured by malachite green colorimetric method
T1 sequence (Q2FUW6 whole entry): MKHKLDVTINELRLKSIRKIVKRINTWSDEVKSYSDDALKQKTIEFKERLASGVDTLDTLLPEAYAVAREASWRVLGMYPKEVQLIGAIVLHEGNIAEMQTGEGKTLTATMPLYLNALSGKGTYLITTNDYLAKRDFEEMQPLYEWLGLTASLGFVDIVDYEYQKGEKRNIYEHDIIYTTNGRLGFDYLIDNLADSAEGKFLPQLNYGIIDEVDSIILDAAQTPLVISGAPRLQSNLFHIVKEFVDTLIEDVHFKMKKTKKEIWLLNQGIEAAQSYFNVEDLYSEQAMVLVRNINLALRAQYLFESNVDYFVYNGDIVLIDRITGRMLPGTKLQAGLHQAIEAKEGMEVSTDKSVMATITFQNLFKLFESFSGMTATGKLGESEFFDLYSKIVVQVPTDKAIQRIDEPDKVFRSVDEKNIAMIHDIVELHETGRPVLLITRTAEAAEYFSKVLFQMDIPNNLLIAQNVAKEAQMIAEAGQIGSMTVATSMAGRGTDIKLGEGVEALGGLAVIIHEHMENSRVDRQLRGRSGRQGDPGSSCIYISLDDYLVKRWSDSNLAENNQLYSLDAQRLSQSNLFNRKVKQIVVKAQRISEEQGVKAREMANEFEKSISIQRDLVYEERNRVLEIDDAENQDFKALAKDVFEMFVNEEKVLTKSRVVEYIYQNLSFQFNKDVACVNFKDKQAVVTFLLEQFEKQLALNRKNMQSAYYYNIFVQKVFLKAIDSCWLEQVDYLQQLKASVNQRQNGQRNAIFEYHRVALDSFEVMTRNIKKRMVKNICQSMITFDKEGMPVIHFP

[5] = test system: Staphylococcus aureus; assay: Reduction in extracellular protein in Staphylococcus aureus Mu50 supernatant at 10 uM measured within 15 hrs; assay type: functional, organism-based
In short: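 Mu50 grown in LB at 37 °C; inhibitor added at mid-log phase (OD600 ≈ 2.6). Culture sampled at various times, supernatant separated by centrifugation and passed through 0.45 μm filter. Secreted α-hemolysin, TSST-1 and enterotoxin B detected by Western blot with specific antibodies.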

[6] = test system: Staphylococcus aureus; assay: Bactericidal activity against Methicillin resistant Staphylococcus aureus Mu50 assessed as CFU reduction at 30 uM for 1 hr; assay type: functional
In short: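 Log-phase Mu50 cultures (OD600 ≈ 0.5) mixed with a range of inhibitor concentrations, shaken 1,000 rpm at 37 °C for 1 hr under normal room light. Cultures then serially diluted in LB, plated on LB agar and incubated overnight at 37 °C. Activity expressed as reduction in CFU relative to untreated control containing matching DMSO.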

[7] = test system: Staphylococcus aureus; assay: Bacteriostatic activity against Staphylococcus aureus Mu3 after 24 hrs; assay type: functional; conditions: Mu3, 24 h; in short: as §1
[8] = test system: Staphylococcus aureus; assay: Bacteriostatic activity against Staphylococcus aureus Newman after 24 hrs; assay type: functional; in short: as §1
[9] = target: T2, Protein translocase subunit SecA 1 (Staphylococcus aureus (strain NCTC 8325), UniProt O06446); assay: Inhibition of Staphylococcus aureus ATCC 35556 SecA1 liposomal ion channel activity in Xenopus laevis oocytes incubated for 3 hrs measured by recording ion current for 1 min; assay type: cell-based
T2 sequence (O06446 whole entry): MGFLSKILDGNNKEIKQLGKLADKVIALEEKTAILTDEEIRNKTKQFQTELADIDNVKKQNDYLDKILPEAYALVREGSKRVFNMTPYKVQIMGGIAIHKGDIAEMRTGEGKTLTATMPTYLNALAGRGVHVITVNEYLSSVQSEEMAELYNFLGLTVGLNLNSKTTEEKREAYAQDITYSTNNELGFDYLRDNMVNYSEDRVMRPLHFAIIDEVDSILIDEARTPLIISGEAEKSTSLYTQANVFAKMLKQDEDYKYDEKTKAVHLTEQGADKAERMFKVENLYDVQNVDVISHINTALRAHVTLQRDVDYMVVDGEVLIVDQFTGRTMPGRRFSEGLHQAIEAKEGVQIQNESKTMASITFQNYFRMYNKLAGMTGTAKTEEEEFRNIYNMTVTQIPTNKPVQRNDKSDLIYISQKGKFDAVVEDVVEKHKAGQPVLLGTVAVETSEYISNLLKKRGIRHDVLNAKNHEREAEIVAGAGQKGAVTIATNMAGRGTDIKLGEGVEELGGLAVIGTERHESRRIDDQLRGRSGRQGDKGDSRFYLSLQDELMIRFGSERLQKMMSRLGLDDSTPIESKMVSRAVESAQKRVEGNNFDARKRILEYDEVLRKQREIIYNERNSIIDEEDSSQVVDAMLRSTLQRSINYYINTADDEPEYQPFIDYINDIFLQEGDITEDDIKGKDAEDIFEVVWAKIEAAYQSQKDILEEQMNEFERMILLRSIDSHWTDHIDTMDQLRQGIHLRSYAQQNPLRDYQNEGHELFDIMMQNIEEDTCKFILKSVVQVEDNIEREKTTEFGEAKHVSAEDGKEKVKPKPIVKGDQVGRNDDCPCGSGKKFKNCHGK
In short: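 Xenopus laevis oocytes injected at animal pole with 50 nl containing 120 ng liposomes, 120 ng SaSecA1, 14 ng proOmpA, 2 mM ATP, 1 mM Mg(OAc)2 plus varying inhibitor. Incubated 3 hr at 23 °C, then ion current recorded continuously 1 min.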

[10] = test system: Staphylococcus aureus; assay: Bactericidal activity against Methicillin sensitive Staphylococcus aureus ATCC 6538 assessed as CFU reduction for 1 hr; assay type: functional, organism-based
In short: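 Log-phase LB cultures (OD600 ≈ 0.5) mixed with a range of inhibitor concentrations, shaken at 1,000 rpm, 37 °C, 1 hr, under normal room light. Cultures serially diluted in LB, plated on LB agar, incubated overnight at 37 °C. CFU counted; bactericidal effect taken as CFU reduction versus untreated control.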

[11] = target: T3, Protein translocase subunit SecA 1 (Staphylococcus aureus (strain NCTC 8325)) (UniProt O06446); assay: Inhibition of Staphylococcus aureus SecA1 assessed as reduction in secretion of TSST-1 at 10 uM by Western blot analysis
T3 sequence (whole entry): T2 sequence (O06446 whole entry)
In short: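 S. aureus Mu50 grown in LB at 37 °C; inhibitor added at mid-log phase and cultures sampled at several time points. Supernatants separated by centrifugation, filtered 0.45 μm, and probed by Western blot with antibodies to α-hemolysin, TSST-1 or enterotoxin B.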

[12] = test system: Staphylococcus aureus; assay: Bacteriostatic activity against NorA deficient Staphylococcus aureus K1758; assay type: functional; in short: as §1
[13] = test system: Staphylococcus aureus; assay: Potency index, ratio of MIC for norfloxacin to MIC for test compound against Methicillin resistant Staphylococcus aureus; assay type: functional

In the case of CCCCCCC1c2ccc(O)cc2Oc2cc(O)ccc21, the MIC [1] is reported as 4 µg/mL (≈ 13.4 µM), the Ratio [2] is reported as 250 and the Ratio [3] is reported as 7. The IC50 [4] was 15 µM, the Activity [5] was “Active” and the Activity [6] was over 3 log10CFU/ml. For the same molecule, the MIC [7] was 4 µg/mL (≈ 13.4 µM), the MIC [8] was 4 µg/mL (≈ 13.4 µM) and the IC50 [9] was 1000 nM. For the same molecule, the Activity [10] was “Dose-dependent effect”, the inhibition [11] was “Active” and the MIC [12] was 4 µg/mL (≈ 13.4 µM). The Ratio [13] was 7.
